Measurements reported in publication PMC3061239 (Bioconjugate chemistry, 2010).

Columns and labels:
[1] = 5 min; cited from earlier work
[2] = MicroPET imaging, myocardial tissue time-activity curves; type: in vivo; conditions: male Sprague-Dawley rats
[3] = Biodistribution of [^18F]7 in rats after i.v. injection; type: in vivo, Sprague-Dawley rats; conditions: for Distribution, blood / Distribution, bone / Distribution, brain / Distribution, fat / Distribution, heart / Distribution, kidney / Distribution, liver / Distribution, lung / Distribution, muscle / Distribution, pancreas / Distribution, spleen: male Sprague-Dawley rats, mean ± SD
Summary of the method: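 Adult male Sprague-Dawley rats (170–250 g) under 2–3 % isoflurane/O2 received ~20–25 μCi/100 μL tracer (formulated in 3% HSA) via lateral tail vein. Killed at 5, 30, 60, 120 min, 4–8 rats per time; bone and fat taken only at 5 and 60 min (4 rats). Tissues weighed and gamma-counted alongside injectate standard dilution. Expressed as %ID/g, mean ± SD; Student's t-test.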

[4] = 5 min post-i.v. injection, rats

In the case of `CCCCCCCCC([18F])CCCCC1CC1CC(=O)O` (racemic) [[^18F]FCPHA, trans-9-(RS)-[^18F]fluoro-3,4-(RS,RS) methyleneheptadecanoic acid], the “uptake in rat myocardium” value [1] is given as “approximately 1.5 %ID/gram tissue”.

With `O=C(O)CCCCCCCCCCCCCCc1ccc(OCC[18F])cc1` [[^18F]7, 15-(4-(2-[^18F]fluoroethoxy)phenyl)pentadecanoic acid] the “accumulation in bone on PET images” value [2] was “no evidence of accumulation in bone”, the “Ratio of activity heart:blood” value [3, 4] was 2.55 and the “Ratio of activity heart:skeletal muscle” value [3, 4] was 8.3. The “Uptake in heart at 30 min as percentage of the 5 min activity” value ([3]; 30 min post injection vs 5 min, rats) was 35%, the “Uptake in heart relative to blood” value ([3]; 120 min post injection, rats) was “approximately 1.4 fold” and the “Distribution, blood” value ([3]; 5 min post i.v. injection) was 0.76 ± 0.05 %ID/gram. For the same molecule, the “Distribution, blood” value ([3]; 30 min post i.v. injection) was 0.75 ± 0.06 %ID/gram, the “Distribution, blood” value ([3]; 60 min post i.v. injection) was 0.56 ± 0.06 %ID/gram and the “Distribution, blood” value ([3]; 120 min post i.v. injection) was 0.26 ± 0.06 %ID/gram. The “metabolic defluorination (bone activity)” value ([3]; bone activity between 5 and 60 min, rats) was “no significant metabolic defluorination”, the “Distribution, bone” value ([3]; 5 min post i.v. injection) was 0.28 ± 0.01 %ID/gram and the “Distribution, bone” value ([3]; 60 min post i.v. injection) was 0.33 ± 0.06 %ID/gram. For the same molecule, the “Distribution, brain” value ([3]; 5 min post i.v. injection) was 0.11 ± 0.01 %ID/gram, the “Distribution, brain” value ([3]; 30 min post i.v. injection) was 0.13 ± 0.01 %ID/gram and the “Distribution, brain” value ([3]; 60 min post i.v. injection) was 0.10 ± 0.01 %ID/gram. For the same molecule, the “Distribution, brain” value ([3]; 120 min post i.v. injection) was 0.06 ± 0.01 %ID/gram, the “Distribution, fat” value ([3]; 5 min post i.v. injection) was 0.14 ± 0.02 %ID/gram and the “Distribution, fat” value ([3]; 60 min post i.v. injection) was 0.17 ± 0.01 %ID/gram. The “Increase of activity in fat” value ([3]; from 5 to 60 min, rats, P = 0.04) was 20%, the “Distribution, heart” value ([3]; 5 min post i.v. injection) was 2.00 ± 0.44 %ID/gram and the “Distribution, heart” value ([3]; 30 min post i.v. injection) was 0.72 ± 0.10 %ID/gram. For the same molecule, the “Distribution, heart” value ([3]; 60 min post i.v. injection) was 0.86 ± 0.28 %ID/gram, the “Distribution, heart” value ([3]; 120 min post i.v. injection) was 0.34 ± 0.04 %ID/gram and the “Distribution, kidney” value ([3]; 5 min post i.v. injection) was 1.30 ± 0.09 %ID/gram. The “Distribution, kidney” value ([3]; 30 min post i.v. injection) was 1.26 ± 0.08 %ID/gram, the “Distribution, kidney” value ([3]; 60 min post i.v. injection) was 1.02 ± 0.15 %ID/gram and the “Distribution, kidney” value ([3]; 120 min post i.v. injection) was 0.52 ± 0.07 %ID/gram. For the same molecule, the “Distribution, liver” value ([3]; 5 min post i.v. injection) was 2.71 ± 0.37 %ID/gram, the “Distribution, liver” value ([3]; 30 min post i.v. injection) was 1.39 ± 0.09 %ID/gram and the “Distribution, liver” value ([3]; 60 min post i.v. injection) was 0.81 ± 0.10 %ID/gram. For the same molecule, the “Distribution, liver” value ([3]; 120 min post i.v. injection) was 0.49 ± 0.07 %ID/gram, the “Distribution, lung” value ([3]; 5 min post i.v. injection) was 1.26 ± 0.32 %ID/gram and the “Distribution, lung” value ([3]; 30 min post i.v. injection) was 0.87 ± 0.06 %ID/gram. For the same molecule, the “Distribution, lung” value ([3]; 60 min post i.v. injection) was 0.95 ± 0.27 %ID/gram, the “Distribution, lung” value ([3]; 120 min post i.v. injection) was 0.52 ± 0.06 %ID/gram and the “Distribution, muscle” value ([3]; 5 min post i.v. injection) was 0.23 ± 0.03 %ID/gram. For the same molecule, the “Distribution, muscle” value ([3]; 30 min post i.v. injection) was 0.24 ± 0.04 %ID/gram, the “Distribution, muscle” value ([3]; 60 min post i.v. injection) was 0.21 ± 0.02 %ID/gram and the “Distribution, muscle” value ([3]; 120 min post i.v. injection) was 0.12 ± 0.01 %ID/gram. For the same molecule, the “Distribution, pancreas” value ([3]; 5 min post i.v. injection) was 0.73 ± 0.07 %ID/gram, the “Distribution, pancreas” value ([3]; 30 min post i.v. injection) was 0.50 ± 0.03 %ID/gram and the “Distribution, pancreas” value ([3]; 60 min post i.v. injection) was 0.42 ± 0.04 %ID/gram. For the same molecule, the “Distribution, pancreas” value ([3]; 120 min post i.v. injection) was 0.28 ± 0.02 %ID/gram, the “Distribution, spleen” value ([3]; 5 min post i.v. injection) was 0.94 ± 0.05 %ID/gram and the “Distribution, spleen” value ([3]; 30 min post i.v. injection) was 0.63 ± 0.07 %ID/gram. For the same molecule, the “Distribution, spleen” value ([3]; 60 min post i.v. injection) was 0.57 ± 0.11 %ID/gram and the “Distribution, spleen” value ([3]; 120 min post i.v. injection) was 0.40 ± 0.06 %ID/gram.
